In ChEMBL document CHEMBL4304743, “Discovery of ( E)- N1-(3-Fluorophenyl)- N3-(3-(2-(pyridin-2-yl)vinyl)-1 H-indazol-6-yl)malonamide (CHMFL-KIT-033) as a Novel c-KIT T670I Mutant Selective Kinase Inhibitor for Gastrointestinal Stromal Tumors (GISTs)” (J Med Chem, 2019):
Calls of active or inactive are those of the source. The rule behind the calls is not given here.

Legend:
[1] = tested on: Mast/stem cell growth factor receptor Kit (Homo sapiens), P10721 [V559G]; experiment: Inhibition of TEL fused c-KIT V559G mutant (unknown origin) transfected in mouse BAF3 cells assessed as growth inhibition after 72 hrs by CCK8 assay; format: cell-based
Summary of the method: (§1)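 Tel-c-KIT-transformed BaF3 lines (IL-3 independent) kept in RPMI 1640 with 10% FBS, 2% L-glutamine and pen/strep. Cells at 1.5 to 5 × 10^4 cells/mL mixed with graded compound and incubated 72 h at 37 °C, 5% CO2. Viability by CCK-8 absorbance at 450 nm, normalized to DMSO. GI50 from dose–response fit.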

Mus musculus = experiment: Inhibition of c-KIT phosphorylation at Y719 residue in tumor of human GIST5R cells xenografted in nude mouse at 100 mg/kg, po administered as single dose and measured at 2 hrs; format: functional, organism-based
Summary of the method: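 Female nu/nu mice bearing subcutaneous GIST-5R xenografts (cells in Matrigel, right flank) given one oral gavage dose of 100 mg/kg in HKI suspension (0.5% methocellulose/0.4% Tween80 in ddH2O). Tumors collected over a 2 h time course; p-c-KIT, p-ERK and p-AKT assessed by Western blot; plasma drug levels monitored in parallel.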

[2] = molecular target: Mast/stem cell growth factor receptor Kit (Homo sapiens, UniProt P10721); experiment: Inhibition of wild type c-KIT phosphorylation at Y719 residue in human COLO320DM cells after 2 hrs by Western blot analysis; format: cell-based
[3] = molecular target: Platelet-derived growth factor receptor beta (Homo sapiens, UniProt P09619); experiment: Binding affinity to wild-type human partial length PDGFRB (V582 to Y1009 residues) expressed in bacterial expression system assessed as enzyme remaining activity at 1 uM by Kinomescan assay relative to control
Summary of the method: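 KINOMEscan competition binding panel of 468 kinases and mutants, compound at 1 μM; binding reported as percent of control.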

[4] = Oral bioavailability in Sprague-Dawley rat at 10 mg/kg measured after 5 to 720 mins by LC-tandem mass spectrometry analysis; format: ADME, organism-based; conditions: in vivo
Summary of the method: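 Male Sprague–Dawley rats (190-210 g), fasted 12 h, given 1 mg/kg i.v. or 10 mg/kg p.o. in DMSO/5% glucose water (1:9). Blood sampled at 2–720 min (i.v.) or 5–720 min (p.o.). Plasma proteins precipitated with methanol using caffeine internal standard, then LC-MS/MS. Noncompartmental analysis; F = AUC0-∞ ratio corrected for dose; triplicate ±SD.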

[5] = tested on: Mast/stem cell growth factor receptor Kit (Homo sapiens), P10721 [UNDEFINED MUTATION]; experiment: Inhibition of c-KIT 560 to 578 deletion mutant in human GISTT1 cells assessed as reduction in c-KIT autophosphorylation at Y823 residue at 0.1 uM to 3 uM after 1 hr by Western blot analysis; format: cell-based
Summary of the method: (§2)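 Serial compound dilutions applied for 1 h to GIST-T1, GIST-T1-T670I (CRISPR/Cas9 T670I knock-in, clone confirmed by Sanger sequencing) or GIST-5R cells in DMEM with 10% FBS. Cells then lysed and phospho-proteins detected by standard Western blotting.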

[6] = Cmax in mouse at 10 mg/kg, po measured after 5 to 720 mins by LC-tandem mass spectrometry analysis; format: ADME, organism-based; design: dose 10 mg/kg, route oral; conditions: in vivo
Summary of the method: (§3)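 Mice dosed 1 mg/kg i.v. or 10 mg/kg p.o.; plasma drug levels by LC-MS/MS, parameters by noncompartmental analysis; values not from triplicate testing.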

[7] = tested on: Mast/stem cell growth factor receptor Kit (Homo sapiens), P10721 [L576P]; experiment: Inhibition of TEL fused c-KIT L576P mutant (unknown origin) transfected in mouse BAF3 cells assessed as growth inhibition after 72 hrs by CCK8 assay; format: cell-based; summary of the method: as §1
[8] = tested on: Mast/stem cell growth factor receptor Kit (Homo sapiens), P10721 [V559D,T670I]; experiment: Binding affinity to human partial length c-KIT V559D/T670I double mutant (Y545 to D952 residues) expressed in bacterial expression system assessed as enzyme remaining activity at 1 uM by Kinomescan method relative to control
Summary of the method: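 KINOMEscan binding profile (DiscoverX) run at 1 μM against a panel of 468 kinases and mutants. Read-out is percent of control (%Ctrl) remaining bound.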

[9] = Antitumor activity against human GIST5R cells xenografted in nude mouse assessed as tumor growth inhibition at 100 mg/kg, po administered […] via gavage for 28 days relative to control; format: functional; conditions: 672 h, read-out: TGI
Summary of the method: (§4)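 Female nu/nu mice (5 weeks old) given subcutaneous right-flank GIST-5R cells in Matrigel. Dosing began at tumors of 200-400 mm3; randomized, 4 mice per group. Daily oral dosing (QD) at 25, 50 or 100 mg/kg in 0.5% methylcellulose/0.4% Tween80, or vehicle alone, for 28 days. Body weight and tumor volume, (W²×L)/2, measured daily; mean±SEM.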

GIST882 = experiment: Antiproliferative activity against human GIST882 cells harboring c-KIT K642E mutant incubated for 72 hrs by CCK8 assay; format: functional; conditions: GIST882, 72 h
Summary of the method: (§5)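 Adherent GIST cells seeded at 1.5-5 × 10^4 cells/mL and left overnight at 37 °C, 5% CO2. Medium then replaced with medium holding serial compound dilutions; 72 h incubation. Viability by CCK-8, absorbance at 450 nm, normalized to DMSO control; GI50 from dose-response fit.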

Homo sapiens = experiment: Antitumor activity against human GIST5R cells xenografted in po dosed nude mouse assessed as reduction in tumor size administered […] via gavage for 28 days post tumor inoculation; format: functional, organism-based; summary of the method: as §4
[10] = tested on: Mast/stem cell growth factor receptor Kit (Homo sapiens), P10721 [UNDEFINED MUTATION]; experiment: Inhibition of c-KIT 560 to 578 deletion mutant in human GISTT1 cells assessed as reduction in STAT3 phosphorylation at 0.1 uM to 3 uM after 1 hr by Western blot analysis; format: cell-based; summary of the method: as §2
[11] = MRT (0 to infinity) in mouse at 10 mg/kg, po measured after 5 to 720 mins by LC-tandem mass spectrometry analysis; format: ADME, organism-based; conditions: in vivo
[12] = tested on: Mast/stem cell growth factor receptor Kit (Homo sapiens), P10721 [UNDEFINED MUTATION]; experiment: Inhibition of c-KIT 560 to 578 deletion mutant in human GISTT1 cells assessed as reduction in ERK phosphorylation at T202/Y204 residue at 0.1 uM to 3 uM after 1 hr by Western blot analysis; format: cell-based; summary of the method: as §2
GISTT1 [13] = experiment: Induction of apoptosis in human GISTT1 cells harboring c-KIT 560 to 578 deletion/T670I double mutant assessed as increase in cleaved caspase level after 24 hrs by Western blot analysis; format: functional, cell-based
GISTT1 [14] = experiment: Antiproliferative activity against human GISTT1 cells harboring c-KIT 560 to 578 deletion/T670I double mutant incubated for 72 hrs by CCK8 assay; format: functional; conditions: GISTT1, 72 h; summary of the method: as §5
[15] = molecular target: Platelet-derived growth factor receptor alpha (Homo sapiens, UniProt P16234); experiment: Binding affinity to wild-type human partial length PDGFRA (V575 to D1002 residues) expressed in mammalian expression system assessed as enzyme remaining activity at 1 uM by Kinomescan assay relative to control
[16] = AUC (0 to infinity) in mouse at 10 mg/kg, po measured after 5 to 720 mins by LC-tandem mass spectrometry analysis; format: ADME, organism-based; design: dose 10 mg/kg, route oral, time infinity; conditions: in vivo; summary of the method: as §3
[17] = tested on: Mast/stem cell growth factor receptor Kit (Homo sapiens), P10721 [UNDEFINED MUTATION]; experiment: Inhibition of c-KIT 560 to 578 deletion/T670I double mutant in human GIST5R cells assessed as reduction in STAT3 phosphorylation after 1 hr by Western blot analysis; format: cell-based; summary of the method: as §2

Chain of Mast/stem cell growth factor receptor Kit (Homo sapiens), P10721 [UNDEFINED MUTATION] (P10721 whole entry, looked up, stated change not applied): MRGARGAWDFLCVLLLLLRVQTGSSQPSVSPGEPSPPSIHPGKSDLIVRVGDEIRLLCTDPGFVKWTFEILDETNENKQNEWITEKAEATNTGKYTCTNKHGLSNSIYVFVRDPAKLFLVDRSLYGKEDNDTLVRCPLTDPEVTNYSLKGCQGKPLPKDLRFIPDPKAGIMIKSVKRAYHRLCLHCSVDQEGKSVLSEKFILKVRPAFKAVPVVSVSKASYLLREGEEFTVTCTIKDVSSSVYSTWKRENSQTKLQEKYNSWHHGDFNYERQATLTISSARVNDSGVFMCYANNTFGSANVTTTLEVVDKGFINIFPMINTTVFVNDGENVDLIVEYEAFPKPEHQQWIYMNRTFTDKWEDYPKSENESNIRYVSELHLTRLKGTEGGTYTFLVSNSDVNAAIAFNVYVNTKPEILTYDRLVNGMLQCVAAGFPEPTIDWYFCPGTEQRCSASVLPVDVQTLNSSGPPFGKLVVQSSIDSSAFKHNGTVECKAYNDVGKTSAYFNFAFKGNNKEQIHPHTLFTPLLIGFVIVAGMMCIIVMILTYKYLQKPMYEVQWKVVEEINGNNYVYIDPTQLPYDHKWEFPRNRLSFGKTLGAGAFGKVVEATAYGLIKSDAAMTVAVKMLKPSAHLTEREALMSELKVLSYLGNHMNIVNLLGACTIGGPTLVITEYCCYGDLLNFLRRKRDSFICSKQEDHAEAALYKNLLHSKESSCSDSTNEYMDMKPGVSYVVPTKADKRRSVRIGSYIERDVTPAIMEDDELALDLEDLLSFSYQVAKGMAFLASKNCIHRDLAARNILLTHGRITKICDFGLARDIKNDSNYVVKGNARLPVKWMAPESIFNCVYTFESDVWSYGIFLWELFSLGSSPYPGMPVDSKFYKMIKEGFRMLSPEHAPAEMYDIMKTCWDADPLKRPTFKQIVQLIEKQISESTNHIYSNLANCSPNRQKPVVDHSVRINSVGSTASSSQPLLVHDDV
Chain of Mast/stem cell growth factor receptor Kit (Homo sapiens), P10721 [V559G] (P10721 whole entry V559G, the tested form may be a part): as the sequence (P10721 whole entry, looked up, stated change not applied) above, with V559G counted along it
Chain of Mast/stem cell growth factor receptor Kit (Homo sapiens), P10721 [L576P] (P10721 whole entry L576P, the tested form may be a part): as the sequence (P10721 whole entry, looked up, stated change not applied) above, with L576P counted along it
Chain of Mast/stem cell growth factor receptor Kit (P10721 whole entry, the tested form may be a part): as the sequence (P10721 whole entry, looked up, stated change not applied) above
Chain of Mast/stem cell growth factor receptor Kit (Homo sapiens), P10721 [V559D,T670I] (P10721 whole entry V559D/T670I, the tested form may be a part): as the sequence (P10721 whole entry, looked up, stated change not applied) above, with V559D, T670I counted along it
Chain of Platelet-derived growth factor receptor beta (P09619 whole entry, the tested form may be a part): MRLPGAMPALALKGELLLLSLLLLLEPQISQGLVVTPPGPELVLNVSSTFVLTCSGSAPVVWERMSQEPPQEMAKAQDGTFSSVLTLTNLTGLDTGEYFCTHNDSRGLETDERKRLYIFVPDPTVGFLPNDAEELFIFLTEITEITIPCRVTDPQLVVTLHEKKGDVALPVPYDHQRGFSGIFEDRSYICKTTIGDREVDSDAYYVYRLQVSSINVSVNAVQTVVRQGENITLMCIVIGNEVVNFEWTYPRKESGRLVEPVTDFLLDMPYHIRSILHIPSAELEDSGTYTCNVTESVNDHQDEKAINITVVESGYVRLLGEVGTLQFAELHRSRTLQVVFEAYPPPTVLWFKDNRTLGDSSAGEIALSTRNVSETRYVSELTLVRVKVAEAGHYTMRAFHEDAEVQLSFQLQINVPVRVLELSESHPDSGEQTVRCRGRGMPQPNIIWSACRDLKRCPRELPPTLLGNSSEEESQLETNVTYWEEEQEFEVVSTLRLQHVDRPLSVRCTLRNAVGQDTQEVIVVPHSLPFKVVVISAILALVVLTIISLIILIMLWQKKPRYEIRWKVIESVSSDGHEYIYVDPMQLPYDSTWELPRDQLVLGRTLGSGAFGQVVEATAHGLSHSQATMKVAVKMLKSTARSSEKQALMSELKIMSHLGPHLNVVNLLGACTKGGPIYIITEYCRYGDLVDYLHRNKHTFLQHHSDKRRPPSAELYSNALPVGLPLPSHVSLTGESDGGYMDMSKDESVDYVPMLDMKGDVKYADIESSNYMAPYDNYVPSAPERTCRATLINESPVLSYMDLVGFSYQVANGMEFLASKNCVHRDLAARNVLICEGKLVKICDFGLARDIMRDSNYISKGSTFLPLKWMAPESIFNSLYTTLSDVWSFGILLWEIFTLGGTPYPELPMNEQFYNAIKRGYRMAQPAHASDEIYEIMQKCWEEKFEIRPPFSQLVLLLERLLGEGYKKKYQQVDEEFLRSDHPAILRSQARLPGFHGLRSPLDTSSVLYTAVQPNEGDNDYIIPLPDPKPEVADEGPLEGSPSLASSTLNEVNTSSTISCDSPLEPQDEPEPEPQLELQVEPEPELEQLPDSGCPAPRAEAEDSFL
Chain of Platelet-derived growth factor receptor alpha (P16234 whole entry, the tested form may be a part): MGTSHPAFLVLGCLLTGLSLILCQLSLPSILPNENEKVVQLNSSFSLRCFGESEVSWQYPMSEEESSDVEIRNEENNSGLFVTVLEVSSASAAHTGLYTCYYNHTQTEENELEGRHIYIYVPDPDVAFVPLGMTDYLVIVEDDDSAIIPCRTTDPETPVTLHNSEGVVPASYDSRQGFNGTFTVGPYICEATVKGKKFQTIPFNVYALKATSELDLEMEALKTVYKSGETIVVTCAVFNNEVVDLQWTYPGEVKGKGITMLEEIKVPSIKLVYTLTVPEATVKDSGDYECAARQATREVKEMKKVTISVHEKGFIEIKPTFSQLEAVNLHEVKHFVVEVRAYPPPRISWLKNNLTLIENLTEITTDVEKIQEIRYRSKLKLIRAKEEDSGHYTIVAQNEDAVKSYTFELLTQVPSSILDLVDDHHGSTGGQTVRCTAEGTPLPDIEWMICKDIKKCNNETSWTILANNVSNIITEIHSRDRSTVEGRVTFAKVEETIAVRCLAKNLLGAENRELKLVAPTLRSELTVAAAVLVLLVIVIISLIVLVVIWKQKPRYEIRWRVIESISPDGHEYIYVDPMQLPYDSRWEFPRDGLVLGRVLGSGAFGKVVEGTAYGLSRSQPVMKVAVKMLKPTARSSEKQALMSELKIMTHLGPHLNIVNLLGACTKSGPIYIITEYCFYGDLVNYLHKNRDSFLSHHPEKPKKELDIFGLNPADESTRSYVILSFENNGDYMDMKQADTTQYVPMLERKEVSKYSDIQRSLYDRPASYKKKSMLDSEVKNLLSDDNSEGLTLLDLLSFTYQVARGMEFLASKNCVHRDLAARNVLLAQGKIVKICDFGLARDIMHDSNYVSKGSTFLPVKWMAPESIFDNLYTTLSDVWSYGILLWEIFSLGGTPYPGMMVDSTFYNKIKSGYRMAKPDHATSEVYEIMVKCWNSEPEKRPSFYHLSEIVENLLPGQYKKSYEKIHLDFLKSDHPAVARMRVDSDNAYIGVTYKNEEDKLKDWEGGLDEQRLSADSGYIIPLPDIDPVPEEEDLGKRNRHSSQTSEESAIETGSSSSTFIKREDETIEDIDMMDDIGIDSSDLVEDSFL

O=C(CC(=O)Nc1ccc2c(/C=C/c3ccccn3)n[nH]c2c1)Nc1cccc(F)c1
GI50 [1]: 26 nM
inhibition (Mus musculus): Active
EC50 [2]: 1430 nM
Activity [3]: 0%
bioavailability [4]: 27.5%
inhibition [5]: Active
Cmax [6]: 1120 ng/mL
GI50 [7]: 157 nM
Activity [8]: < 1%
inhibition in vivo at 100 mg/kg [9]: 83%
GI50 (GIST882): 296 nM
inhibition (Homo sapiens): Dose-dependent effect
inhibition [10]: inactive
MRT inf [11]: 2.2 h
inhibition [12]: Active
Activity (GISTT1 [13]): Dose-dependent effect
GI50 (GISTT1 [14]): 288 nM
Activity [15]: 3.4%
AUC(0-inf) [16]: 1480 ng·h/mL
inhibition [17]: Dose-dependent effect
